RGS4 pot – potentiators or activators of RGS4; 0.92% of 310,000 active; AID 463111; B-score at 10 µM; HEK293 M3R/inducible RGS4, carbachol calcium flux Fluo4; hits give low values;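 active means B-score of the integrated calcium signal more than 4 SD below the library mean, with starting fluorescence not abnormally high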;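 further: negative B-score means reduced calcium response which marks RGS4 activation or potentiation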
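Also added: carbachol at ECmax as muscarinic agonist stimulus; Assay system: HEK293 cells with stable M3R and inducible RGS4; Timing: overnight RGS4 induction, 30 min dye load 37 °C, 20 min compound RT; Measured by: Fluo4-AM (2 µM) calcium-flux fluorescence, kinetic read.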
RGS4 block – inhibitors of human RGS4. 0.45% of 310,000 active. B-score at 10 µM. P49798. HEK293 M3R/RGS4 inducible, Fluo-4 calcium flux; hits give high values; triggered by carbachol at its EC20;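 active means B-score, a plate-corrected calcium signal, over three deviations above library mean, with baseline fluorescence within five deviations of library mean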;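 further: RGS4 expression induced by doxycycline in cells with stable M3 receptor; B-score is computed from the integrated fluorescence ratio over baseline after carbachol; higher B-score means a larger calcium signal and so more RGS4 inhibition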
Target sequence (P49798 whole entry, looked up): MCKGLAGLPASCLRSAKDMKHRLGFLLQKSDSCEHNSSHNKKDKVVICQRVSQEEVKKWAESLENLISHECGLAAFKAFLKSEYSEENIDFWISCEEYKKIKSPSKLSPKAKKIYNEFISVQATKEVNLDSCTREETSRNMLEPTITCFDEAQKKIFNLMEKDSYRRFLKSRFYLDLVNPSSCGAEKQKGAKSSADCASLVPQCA
MrgX1 antagonist – antagonists of human MrgX1 receptor. Q96LB2. B-score at 10 µM. MRGX1-HEK293 calcium flux, Fluo-4, BAM8-22 antagonism; hits give low values. AID 588676. 1.3% of 310,000 active;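 active means calcium-response B-score plate-corrected more than 3 library SD below zero, starting fluorescence within 5 deviations, no agonist response on first addition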;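 further: peak minus trough fluorescence over baseline after final BAM8-22 challenge near maximal dose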
Target sequence (Q96LB2 whole entry, looked up): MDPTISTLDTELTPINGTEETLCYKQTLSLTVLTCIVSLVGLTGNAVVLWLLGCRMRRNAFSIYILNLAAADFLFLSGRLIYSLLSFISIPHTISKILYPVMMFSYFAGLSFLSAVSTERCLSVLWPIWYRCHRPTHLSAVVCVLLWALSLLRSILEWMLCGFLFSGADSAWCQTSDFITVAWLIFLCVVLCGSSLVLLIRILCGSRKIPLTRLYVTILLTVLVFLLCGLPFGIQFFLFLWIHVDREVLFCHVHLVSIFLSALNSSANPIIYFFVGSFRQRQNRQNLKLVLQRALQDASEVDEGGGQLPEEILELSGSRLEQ
MrgX1 PAM – human MrgX1 positive allosteric modulation, primary screen; Q96LB2; MrgX1-HEK293, Fluo-4 calcium flux, FDSS; hits give high values; B-score at 10 µM; 0.63% of 310,000 active;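 active means plate-corrected calcium response at least 3 library SD above typical, normal starting fluorescence, not activating the receptor alone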;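 further: compound read alongside a low EC10 to EC30 dose of BAM8-22 agonist; peak minus trough fluorescence over baseline measured at the second addition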
MrgX1 agonist – agonists of human MrgX1 receptor; MrgX1-HEK293 cells, Fluo-4 calcium fluorescence, agonist mode; hits give high values; B-score at 10 µM; 0.44% of 310,000 active;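 active means calcium response B-score plate-corrected fluorescence ratio at least 3 library SD, with starting fluorescence B-score inside 5 SD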
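Assay system: stable human MrgX1 HEK293 cell line. Quantity: 15,000 cells per well. Schedule: cells plated overnight, dye loaded 0.5 h 37 °C, 0.5 h room temperature. Detection: Fluo-4 NW calcium-flux fluorescence, kinetic read. Read-out basis: peak-minus-minimum fluorescence over baseline, converted to B scores. Control set: positive and negative control wells on each plate.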
An asterisk follows results filed as active; i = inactive; . = no result shown. Most compounds without a hit are left out; they make up all but 3.5% or so of the library.

SMILES | RGS4 pot | RGS4 block | MrgX1 antagonist | MrgX1 PAM | MrgX1 agonist
Cn1/c(=N\NC(=O)c2ccccc2Cl)sc2ccccc21 | i | i | i | i | 31.4*
CC1=C(C)CS(=O)N(c2ccc(S(N)(=O)=O)cc2)C1 (configuration not stated) | i | i | i | i | 53.4*
COc1ccc2ccccc2c1-c1sc(Nc2ccccc2)n[n+]1-c1ccc(F)cc1 | i | i | -5.87* | i | i
Cn1c(CN2CCCCC2)nc2cc(NC(=O)c3ccc(Cl)cc3)ccc21 | i | i | i | i | i
CSc1nc(C)c(C(=O)C[n+]2ccccc2)cc1C#N | i | i | i | i | i
CCCc1sc(N)nc1-c1ccc(Cl)cc1 | -7.4* | i | i | i | i
COc1ccc(CN(C)Cc2cc(=O)oc3cc(C)c(C(C)C)cc23)cc1OC | -7.12* | i | i | i | i
COc1ccc(C(CCN(Cc2ccc(OC)c(OC)c2)C(C)=O)c2ccccc2)cc1 (configuration not stated) | i | i | i | i | i
CCN(CC)S(=O)(=O)c1ccc(OC(C)C)c(NC(=O)c2c3c(nc4ccccc24)CCN(Cc2ccccc2)C3)c1 | i | i | -5.03* | i | i
COc1ccccc1NC(=O)Cn1cc(C(=O)c2ccco2)c2ccccc21 | i | i | i | i | i
O=C(/C=C/c1ccccc1)CC(O)(c1ccccc1)C(F)(F)F (configuration not stated) | -10.2* | i | i | i | i
CC(C(=O)NCCN1C(=O)S/C(=C\c2cccs2)C1=O)N1C(=O)c2ccccc2C1=O (configuration not stated) | i | i | i | i | i
COc1ccc(N2CC(C(=O)N/N=C/c3cccs3)CC2=O)cc1 (configuration not stated) | i | i | -6.06* | i | i
N#C/C(=C(/O)COC(=O)Cc1c[nH]c2ccccc12)c1nc2ccccc2[nH]1 | i | i | -4.93* | i | i
O=C1NC[C@H](Cc2ccccc2)N(CC2CCCCC2)C1=O | i | i | i | i | i
CCN1CCN(C(=O)C2CCN(Cc3nc(-c4cccc(Cl)c4)oc3C)CC2)CC1 | i | i | i | i | i
O=[N+]([O-])c1cc(Br)c(Nc2ccccc2)c([N+](=O)[O-])c1 | i | i | i | 6.55* | i
CCCCN(CCCC)c1ccc(C(=O)c2ccccc2C(=O)O)c(O)c1 | i | i | i | i | 42*
Cc1nc(-c2nc(-c3c(C(=O)NN)noc3C)cs2)cs1 | i | i | -5.87* | i | i
Cc1ccc(C(=O)NNC(=O)c2ccc(SCC3CCCO3)c([N+](=O)[O-])c2)cc1 (configuration not stated) | i | i | -6.68* | i | i
COC(=O)[C@@]1(Cc2ccc(OC)cc2)[C@H]2c3cc(C(=O)N4CCCC4)n(Cc4c(CO)[nH]cc(C)c4=O)c3C[C@H]2CN1C(=O)c1ccccc1 | i | i | -5.6* | i | i
O=C1C(=C2CCCCC2)SC(=S)N1Cc1ccco1 | -7.91* | i | i | i | i
C=CCOc1ccc2c(OC)c3ccoc3nc2c1OC | i | i | i | i | i
CC(O)CNCCCOc1ccc(Cl)cc1C(C)(C)C (configuration not stated) | i | i | i | i | i
Nc1c(C(=O)NCCc2ccc(Cl)cc2)sc2ccc(S(=O)(=O)N3CCCCC3)cc12 | i | 8.99* | i | i | i
SMILES | RGS4 pot | RGS4 block | MrgX1 antagonist | MrgX1 PAM | MrgX1 agonist
O=C(NCC1CCCC(CNC(=O)N2CCc3ccccc32)C1)N1CCc2ccccc21 (configuration not stated) | i | i | i | i | i
CC/C(=N\N=C1\SC(C)C(=O)N1Cc1ccco1)c1ccccc1 (configuration not stated) | i | i | i | 12.1* | i
CCCCNC(=S)N(CCCO)Cc1cc2cc3c(cc2[nH]c1=O)OCCO3 | i | i | i | i | i
O=C(NC(=S)NNC(=O)c1ccccc1O)c1ccc(F)cc1 | i | i | i | i | i
Cc1cccnc1NC(=O)CNC(=O)COc1ccccc1 | i | i | i | i | i
Cc1ccc(S(=O)(=O)N(C)C)cc1NC(=O)CSc1nc2ccccc2c(=O)n1CC1CCCO1 (configuration not stated) | i | i | i | i | i
Cc1nn(CCC(=O)O)c2nc(-c3cccnc3)cc(C(F)(F)F)c12 | i | i | i | i | i
CN(C)c1cc2c(cc1NC(=O)c1ccccc1Cl)n(C)c(=O)n2C | i | i | i | i | i
O=[N+]([O-])c1ccc(N2CCN(C(=S)Nc3ccccc3)CC2)cc1 | i | i | i | 7.46* | i
O=S(=O)(c1ccc(Cl)c(Cl)c1)c1snnc1-c1ccccc1 | -7.3* | i | . | . | .
CC1C(=O)N2CCCc3cc(NC(=O)COc4ccc(Cl)cc4)cc1c32 (configuration not stated) | i | i | i | i | i
COc1ccc(CN2CCNC(=O)C2CC(=O)NCc2cc(C)n(C)n2)c(F)c1 (configuration not stated) | i | i | i | i | i
COc1ccc(N(C(C)C(=O)N2CCC(Cc3ccccc3)CC2)S(C)(=O)=O)cc1 (configuration not stated) | i | i | i | i | i
O=C(CN1C(=O)NC(c2ccccc2)(c2ccccc2)C1=O)NCCNCCO | i | i | i | i | i
Cc1cccn2c(=O)c3cc(C(=O)NC4CCCC4)c(=N)n(CCc4ccccc4)c3nc12 | -8.07* | i | i | i | i
O=C(c1cccc(NC2=NC3CS(=O)(=O)CC3S2)c1)N1CCN(c2cccc(Cl)c2)CC1 (configuration not stated) | i | i | i | i | i
CC1=[N+](C)N(c2ccccc2)C(=O)C1N=Cc1c(Cl)cccc1Cl (configuration not stated) | i | i | i | i | 30.7*
Cc1ccc(/C=C2/NC(=O)N(Cc3ccccc3F)C2=O)s1 | i | i | -7.48* | i | i
O=C(NCC(c1cccnc1)N1CCN(c2ccc(F)cc2)CC1)c1ccc(F)cc1 (configuration not stated) | i | i | i | i | i
Cc1cc(Br)ccc1NC(=O)CN(C)C(=O)CSCc1ccccc1 | i | i | i | i | i
O=C(NCc1ccccn1)C1CCCN(Cc2cnn(-c3ccccc3)c2-n2cccc2)C1 (configuration not stated) | -7.26* | i | i | i | i
C/C(=N\NC(=S)NC1CCCCC1)c1ccc(Cl)c(Cl)c1 | i | i | -4.91* | i | i
Cn1c(O)c(/C=N/NC(=O)c2cc3ccccc3cc2O)c2ccccc21 | -7.59* | i | i | i | 49.8*
O=S(=O)(NCC1(N2CCOCC2)CCCCC1)c1ccccc1Cl | i | i | i | i | i
Cc1nn2c(NCc3ccccn3)cc(C(C)C)nc2c1-c1ccccc1 | i | i | i | i | i
CCC(NC(=S)NC1CCCCC1)c1ccc(C(C)C)cc1 (configuration not stated) | -8.53* | i | -5.29* | i | i
